According to PubChem BioAssay:
Results filed as inconclusive are left out.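 How the source made its calls, unless noted: active means cell viability at or below a set limit in both duplicate runs, the limit being the all-compound median minus 4 SD (cut at about 23% in these data, passing the limit was not always enough); inconclusive means no clear call, values can overlap the other calls; inactive means the rest.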

Assays:
[1] = S. cerevisiae growth inhibition in permissive medium (OD615), pilot counter-assay for S. cerevisiae lifespan shortening project, permissive growth control (AID 705;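 active means growth inhibition above 25% in both replicates, a cutoff set 3 SD above the mean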); conditions: OD615, 24 h, at 10 µM, hits give high values
Method in brief: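 assay system = Saccharomyces cerevisiae strain carrying genetically modified DeaD replicative-lifespan system | medium = SC raffinose/galactose permissive medium | dosing = 10 µM single dose, 0.25% DMSO | schedule = 24 h compound exposure at 30 °C after 4 h pre-growth | measured by = OD at 615 nm | read-out basis = growth inhibition from lowered OD615 after 24 h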

[2] = S. cerevisiae growth inhibition in restrictive medium, OD615, pilot screen, restrictive growth control, yeast lifespan reduction project (AID 706;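 active means growth inhibition above a set limit, 3 SD over mean compound inhibition, in both replicates, cut at about 43% in these data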;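 further: modified DeaD lifespan yeast strain shifted to restrictive glucose medium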); conditions: OD615, 48 h, at 10 µM, hits give high values
Method in brief: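 Buffer or medium: CSMM-D glucose medium. Material: genetically modified Saccharomyces cerevisiae, DeaD replicative lifespan assay strain. Times: 48 h compound exposure at 30 °C. Measured by: optical density at 615 nm.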

[3] = doxorubicin toxicity protection in MRP-1 cells – H69AR cells, CellTiter-Glo, duplicate, MRP-1 activator project, pilot screen (AID 807;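 active means viability increase at or above a cutoff of the median across tested compounds plus 3 SD, cut at about 8.5% in these data, passing the limit was not always enough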;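 further: compound pretreatment 18-22 h then 72 h combined with doxorubicin; 0% = doxorubicin alone and 100% = vehicle without doxorubicin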); conditions: H69AR viability with doxorubicin, CellTiter-Glo luminescence; at 10 µM; hits give high values
[4] = viability of HCT116 without oncogenic beta-catenin – human colon tumor cells, pilot screen (AID 823); conditions: HCT116 beta-catenin knockout viability, CellTiter-Glo, 60 h; at 10 µM; hits give low values;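 further: 0% = wells killed by 20 µM Hyamine and 100% = untreated DMSO cell wells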
[5] = viability of PTEN-null HCT116 cells – cell-based, HCT116 clonal line, CellTiter-Glo, pilot screen (AID 824;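 active means viability at or below 27.92% in each of two runs, the all-compound median minus 4 SD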;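 further: 0% = 20 µM Hyamine control and 100% = vehicle cell control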); conditions: HCT116 PTEN-deleted viability, 60 h, at 10 µM, hits give low values
[6] = RAM pathway blockade in budding yeast – dse1pr::URA3 reporter, 5-FOA selection, pilot screen (AID 869;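 active means inhibition over a set limit, the all-compound mean plus 3 SD, in both replicate runs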;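 further: 0% = DMSO wells with no growth and 100% = 10 µM 1-NA-PP1 with full growth; RAM network block rescues cells from 5-FOA so hits raise OD615 growth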); conditions: S. cerevisiae dse1pr::URA3 5-FOA growth, OD615, 2 d; at 10 µM; hits give high values; strain carries analog-sensitive mutant Cbk1 kinase
[7] = RAM signaling pathway blockade in yeast – S. cerevisiae, Pdr1DBD-CYC8 efflux-inhibited sensitized strain, primary screen (AID 1298;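 active means RAM network inhibition above 8.4% in each of two replicates, 3 SD over the compound average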;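 further: 0% = DMSO untreated cells without growth and 100% = 10 µM 1-NA-PP1 full growth; higher means more yeast growth rescued from 5-FOA killing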); conditions: S. cerevisiae cbk1-as DSE1-URA3 strain, 5-FOA growth OD615, 2 d; at 50 µM; hits give high values

CC(=O)c1ccc(OCC(O)CN2C(C)CCCC2C)cc1 (stereo unspecified)
inactive: growth inhibition [1] -1.28% | growth inhibition [2] -5.97% | viability increase [3] -0.1% | viability [4] 97.8% | viability [5] 98.1% | inhibition [6] 0.78% | RAM network inhibition [7] 1.46%

COc1ccccc1N(CC(=O)Nc1ccccc1C(=O)NC(C)C)S(C)(=O)=O
inactive: growth inhibition [1] -3.27% | growth inhibition [2] -16.6% | viability increase [3] -0.99% | viability [4] 86.6% | viability [5] 77% | inhibition [6] 1.95% | RAM network inhibition [7] -0.28%

CN1CCCc2cc3c(C(F)(F)F)cc(=O)oc3nc21
inactive: growth inhibition [1] -5.06% | growth inhibition [2] 5.85% | viability increase [3] -1.33% | viability [4] 94.2% | viability [5] 102% | inhibition [6] 1.14% | RAM network inhibition [7] 1.82%

CCOC(=O)N1CCN(CC(=O)Nc2cc(OCC)ccc2OCC)CC1
inactive: growth inhibition [1] -8.3% | growth inhibition [2] -19.7% | viability increase [3] -6.22% | viability [4] 91.2% | viability [5] 93.8% | inhibition [6] 2.08% | RAM network inhibition [7] 7.52%

O=C1CC(N2CCN(C(c3ccccc3)c3ccccc3)CC2)C(=O)N1 (stereo unspecified)
inactive: growth inhibition [1] -8.31% | growth inhibition [2] -9.7% | viability increase [3] -1.16% | viability [4] 102% | viability [5] 102% | inhibition [6] 1.03% | RAM network inhibition [7] 5.3%

CC(NC(=O)COc1ccccc1)C(c1ccccc1)N1CCN(C)CC1 (stereo unspecified)
inactive: growth inhibition [1] -4.2% | growth inhibition [2] -7.49% | viability increase [3] -3.94% | viability [4] 97% | viability [5] 96.8% | inhibition [6] 1.02% | RAM network inhibition [7] 4.65%

CSC1=NCCN1C(=O)C(C)Oc1ccccc1 (stereo unspecified)
inactive: growth inhibition [1] 1.44% | growth inhibition [2] -0.77% | viability increase [3] 1.74% | viability [4] 101% | viability [5] 99.2% | inhibition [6] 0.34% | RAM network inhibition [7] 0.46%

Cc1ccc(S(=O)(=O)NCCCN2CCOCC2)c(C)c1
inactive: growth inhibition [1] -5.02% | growth inhibition [2] -7.8% | viability increase [3] -1.19% | viability [4] 96.8% | viability [5] 95.5% | inhibition [6] 2.29% | RAM network inhibition [7] 5.89%

Cc1ccc(Cc2cnc(N)s2)o1
inactive: growth inhibition [1] -11.3% | growth inhibition [2] 10.1% | viability increase [3] -5.06% | viability [4] 75.9% | inhibition [6] 2.06% | RAM network inhibition [7] 5.71%

CN(C(=O)c1ccc(NC(=O)c2cnccn2)cc1)C1CCCCC1
inactive: growth inhibition [1] 2.12% | growth inhibition [2] 7.4% | viability increase [3] -1.47% | viability [4] 99.9% | inhibition [6] 0.62% | RAM network inhibition [7] 6.39%

CC1(C)Cc2c(sc3c2c(=N)n(Cc2ccco2)c(=O)n3Cc2ccc(F)cc2)CO1
inactive: growth inhibition [1] -14.4% | growth inhibition [2] -4.37% | viability increase [3] -6.4% | viability [4] 56.5% | inhibition [6] 1.44% | RAM network inhibition [7] 6.85%

O=C(NCc1cccs1)C1CCCN(S(=O)(=O)c2ccc3c(c2)OCO3)C1 (stereo unspecified)
inactive: growth inhibition [1] -20.3% | growth inhibition [2] -1.21% | viability increase [3] -3.16% | viability [4] 90.8% | inhibition [6] 1.46% | RAM network inhibition [7] 3.17%

CN(C)CCCNCCCNC(=O)/C(=N\O)c1ccccn1
inactive: growth inhibition [1] -3.34% | growth inhibition [2] -2.4% | viability increase [3] 1.1% | viability [4] 93.3% | viability [5] 105% | inhibition [6] 1.53% | RAM network inhibition [7] 2.45%

CCOC(=O)c1c(CC(C)C)csc1NC=O
inactive: growth inhibition [1] -4.46% | growth inhibition [2] -33.1% | viability increase [3] -1.84% | viability [4] 81.8% | viability [5] 80.1% | inhibition [6] 1.18% | RAM network inhibition [7] 0.88%

COc1ccc(C2C(C(=O)c3ccco3)=C(O)C(=O)N2CCc2ccccc2)cc1OC (stereo unspecified)
inactive: growth inhibition [1] -12.1% | growth inhibition [2] 7.54% | viability increase [3] -1.95% | viability [4] 101% | viability [5] 92.5% | inhibition [6] 5.36% | RAM network inhibition [7] 4.36%

Cc1cc(Nc2ccccc2Br)n2nc(C)nc2n1
inactive: growth inhibition [1] -3.05% | growth inhibition [2] -13.3% | viability increase [3] -2.64% | viability [4] 107% | viability [5] 98.2% | inhibition [6] 1.9% | RAM network inhibition [7] -1.82%

CCN1C(=S)SC(=O)C1=C1C=C(C)OC(C)=C1
inactive: growth inhibition [1] -11% | growth inhibition [2] 14.9% | viability increase [3] -3.02% | viability [4] 91.9% | inhibition [6] 2.55% | RAM network inhibition [7] 5.1%

COc1ccc(Nc2nnc(Cc3ccccc3)c(=O)[nH]2)c(OC)c1
inactive: growth inhibition [1] -23.5% | growth inhibition [2] -17.1% | viability increase [3] 0.58% | viability [4] 93.5% | viability [5] 92.7% | inhibition [6] 1.52% | RAM network inhibition [7] 3.16%
